The values below come from ChEMBL document CHEMBL1932999, “Increased susceptibility to resveratrol of Helicobacter pylori strains isolated from patients with gastric carcinoma” (2011).

For orientation: MBC means the lowest tested concentration that kills the bacteria rather than only halting them. Read a low MBC as greater bactericidal potency.

Common to all, as to assay type: functional
In assay [1] the test system is Helicobacter pylori. The assay can be described thus: Antibacterial activity against CagA-expressing Helicobacter pylori 3Cb isolated from gastric carcinoma patient after 24 hrs compound exposure followed by incubation on Columbia-blood agar plate for 3 to 5 days. The essentials: (§1)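 Compound dissolved in water with 4% DMSO, filter-sterilized, and serially twofold diluted in Brucella broth with 10% bovine fetal serum. Inoculum from 48 h microaerobic Brucella agar-BFS cultures, added at approximately 10^6 CFU/mL final. Broth incubated microaerobically at 37 °C for 24 or 48 h, then each dilution subcultured onto Columbia-blood agar. MBC is the lowest concentration with no growth on subculture. Triplicate; mean ± SD.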

In assay [2] the test system is Helicobacter pylori. Nature of the assay: Antibacterial activity against CagA-deficient Helicobacter pylori G104 isolated from chronic gastritis patient after 24 hrs compound exposure followed by incubation on Columbia-blood agar plate for 3 to 5 days. The essentials: as §1
The test system of assay [3] is Helicobacter pylori. Nature of the assay: Antibacterial activity against CagA-expressing Helicobacter pylori 1C1 isolated from gastric carcinoma patient after 48 hrs compound exposure followed by incubation on Columbia-blood agar plate for 3 to 5 days. Put shortly:
as §1

In brackets after ≈: the same amount, converted by molar mass.

For the compound `Oc1ccc(/C=C/c2cc(O)cc(O)c2)cc1` [RESVERATROL], the figures for the MBC with Helicobacter pylori [1], in the assay on Helicobacter pylori [2] and in the assay with Helicobacter pylori [3] were 40 µg/mL (≈ 175 µM), 295 µg/mL (≈ 1290 µM) and 80 µg/mL (≈ 350 µM), respectively.
